In ChEMBL document CHEMBL3763045, “Design, Synthesis, and Pharmacological Evaluation of Novel N-Acylhydrazone Derivatives as Potent Histone Deacetylase 6/8 Dual Inhibitors” (J Med Chem, 2016):
In brackets after ≈: the same amount, converted by molar mass. Activity calls are given as the source filed them. The calls are words filed in the database; no cut-off is given here.

What was measured:
HepG2 [1] = experiment: Antiproliferative activity against human HepG2 cells assessed as reduction in cell viability at 40 uM after 48 hrs by MTS assay; type: functional, cell-based
Histone deacetylase 2 = Histone deacetylase 2 (Homo sapiens, UniProt Q92769); experiment: Inhibition of recombinant human HDAC2 by fluorimetry
Histone deacetylase 1 = Histone deacetylase 1 (Homo sapiens, UniProt Q13547); experiment: Inhibition of recombinant human HDAC1 by fluorimetry
[2] = target: Histone deacetylase (Rattus norvegicus) (UniProt Q6P6W3+Q99P99+Q99P96+Q4QQW4+Q99P97+Q5RJZ2+B1WBY8); experiment: Inhibition of HDAC in rat liver at 1 uM by fluorimetry
Outline: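 Rat liver HDAC preparation, non-selective enzyme assay, test compounds at 1 µM; % inhibition is the mean of two experiments.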

Histone deacetylase 8 = target: T1, Histone deacetylase 8 (Homo sapiens, UniProt Q9BY41); experiment: Inhibition of recombinant human HDAC8 by fluorimetry
T1 sequence (Q9BY41 whole entry): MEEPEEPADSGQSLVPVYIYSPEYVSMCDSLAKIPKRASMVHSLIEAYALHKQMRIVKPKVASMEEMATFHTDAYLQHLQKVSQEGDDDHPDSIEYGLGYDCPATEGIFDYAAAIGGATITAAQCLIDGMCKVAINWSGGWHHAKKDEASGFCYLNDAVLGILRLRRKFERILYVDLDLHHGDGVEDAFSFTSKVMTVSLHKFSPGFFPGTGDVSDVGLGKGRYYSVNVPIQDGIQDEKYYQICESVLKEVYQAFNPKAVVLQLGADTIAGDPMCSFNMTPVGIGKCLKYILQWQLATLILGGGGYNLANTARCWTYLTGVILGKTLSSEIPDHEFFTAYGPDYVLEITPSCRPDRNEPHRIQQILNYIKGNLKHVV

MCF7 = experiment: Antiproliferative activity against human MCF7 cells assessed as reduction in cell viability at 40 uM after 48 hrs by MTS assay; type: functional, cell-based
Outline: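 MCF-7 cells exposed at 40 µM for 48 h, viability by MTS; ANOVA with Tukey's post-test against control.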

HT-144 = experiment: Antiproliferative activity against human HT144 cells assessed as reduction in cell viability at 40 uM after 48 hrs by MTS assay; type: functional, cell-based
[3] = target: T2, Protein deacetylase HDAC6 (Homo sapiens, UniProt Q9UBN7); experiment: Inhibition of recombinant human HDAC6 by fluorimetry
T2 sequence (Q9UBN7 whole entry): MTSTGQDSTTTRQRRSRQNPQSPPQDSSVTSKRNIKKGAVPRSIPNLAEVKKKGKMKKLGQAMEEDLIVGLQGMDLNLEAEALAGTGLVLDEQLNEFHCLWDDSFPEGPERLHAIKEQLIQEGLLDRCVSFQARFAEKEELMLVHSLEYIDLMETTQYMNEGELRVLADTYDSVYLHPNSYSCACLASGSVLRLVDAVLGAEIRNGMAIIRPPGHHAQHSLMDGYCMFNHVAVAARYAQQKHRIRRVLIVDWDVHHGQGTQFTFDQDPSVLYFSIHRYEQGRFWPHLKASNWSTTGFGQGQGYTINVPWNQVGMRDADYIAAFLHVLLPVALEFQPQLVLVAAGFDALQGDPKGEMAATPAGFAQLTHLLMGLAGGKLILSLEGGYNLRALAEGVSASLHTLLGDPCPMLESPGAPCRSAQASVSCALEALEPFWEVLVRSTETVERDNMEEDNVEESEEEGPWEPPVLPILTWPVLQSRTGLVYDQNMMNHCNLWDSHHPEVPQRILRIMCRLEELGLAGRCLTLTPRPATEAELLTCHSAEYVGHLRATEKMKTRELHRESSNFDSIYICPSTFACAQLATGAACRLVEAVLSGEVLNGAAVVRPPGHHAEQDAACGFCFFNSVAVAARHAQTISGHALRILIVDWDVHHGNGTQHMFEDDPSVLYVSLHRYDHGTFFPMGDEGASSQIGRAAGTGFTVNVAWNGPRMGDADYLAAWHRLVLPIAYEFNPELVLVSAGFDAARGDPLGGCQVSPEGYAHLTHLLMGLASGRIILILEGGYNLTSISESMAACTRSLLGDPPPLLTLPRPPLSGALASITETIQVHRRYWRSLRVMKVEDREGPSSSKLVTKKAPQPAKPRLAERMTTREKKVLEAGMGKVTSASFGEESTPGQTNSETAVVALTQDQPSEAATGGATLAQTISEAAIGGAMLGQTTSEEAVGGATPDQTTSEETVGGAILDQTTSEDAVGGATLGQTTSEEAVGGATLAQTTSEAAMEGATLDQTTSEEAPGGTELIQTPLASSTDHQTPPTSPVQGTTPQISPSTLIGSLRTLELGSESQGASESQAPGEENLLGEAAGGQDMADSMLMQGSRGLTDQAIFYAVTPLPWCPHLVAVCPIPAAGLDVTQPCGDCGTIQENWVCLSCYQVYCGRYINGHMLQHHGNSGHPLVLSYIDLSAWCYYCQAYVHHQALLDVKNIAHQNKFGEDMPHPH

[4] = Aqueous solubility of the compound in buffer at pH 7.4 after 24 hrs by spectrophotometric method; type: physicochemical
Outline: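 Water solubility in pH 7.4 buffer, measured spectrophotometrically by the method of Schneider and coworkers.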

[5] = Antiproliferative activity against human HT144 cells assessed as reduction in cell viability after 48 hrs by MTS assay; type: functional, cell-based; settings: HT-144, 48 h
[6] = Chemical stability of the compound in acidic buffer assessed as compound hydrolysis at pH 2 measured for 240 mins by HPLC-PDA analysis; type: physicochemical; settings: pH 2, 4 h
Outline: (§1)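 Compounds stirred in pH 7.4 or pH 2 buffer at 37 °C for 240 min; percentage of compound recovered followed over time (30 min and 4 h points). Triplicate runs, values averaged.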

[7] = Chemical stability of the compound in acidic buffer assessed as compound recovery at pH 2 after 30 mins by HPLC-PDA analysis; type: physicochemical; outline: as §1
[8] = Chemical stability of compound in phosphate dibasic buffer assessed as compound degradation at pH 7.4 by HPLC-PDA analysis; type: physicochemical; settings: read-out: Drug degradation; outline: as §1
HepG2 [9] = experiment: Antiproliferative activity against human HepG2 cells assessed as reduction in cell viability after 48 hrs by MTS assay; type: functional, cell-based; settings: HepG2, 48 h
[10] = Ionization constant, pKa of the compound in buffer measured over 3 hrs by UV spectrometry; type: physicochemical
HepG2 [11] = experiment: Effect on cell cycle distribution in human HepG2 cells assessed as accumulation at SubG1 phase at 5 to 10 uM after 24 to 48 hrs by propidium iodide staining-based flow cytometry; type: functional
Outline: (§2)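 Cell cycle of HepG2 cells by flow cytometry after 5 or 10 µM for 24 and 48 h, giving SubG1, G0/G1, S and G2/M fractions. ANOVA with Tukey's post-test against control.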

Calu-1 [12] = experiment: Inhibition of cell migration in human Calu1 cells at 15 and 30 nM after 48 hrs by scratch test; type: functional, cell-based
Outline: (§3)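 Calu-1 migration by scratch test after 48 h treatment. DMSO vehicle control; one representative of three independent experiments.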

HepG2 [13] = experiment: Effect on cell cycle distribution in human HepG2 cells assessed as decrease in G0/G1 phase at 5 to 10 uM after 24 to 48 hrs by propidium iodide staining-based flow cytometry; type: functional; outline: as §2
[14] = Lipophilicity, logD of the compound at pH 7.4 after 4 hrs; type: physicochemical; settings: buffer
[15] = target: T3, Protein deacetylase HDAC6 (Homo sapiens) (UniProt Q9UBN7); experiment: Inhibition of HDAC6 in human Calu1 cells assessed as induction of tubulin acetylation at 15 to 54 nM after 24 hrs by Western blotting analysis; type: cell-based; settings: Calu-1
T3 sequence (whole entry): T2 sequence (Q9UBN7 whole entry)
Outline: (§4)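 Calu-1 and A549 cells treated 24 h, acetylated tubulin detected by western blot with GAPDH as loading control. DMSO vehicle control; one representative of three independent experiments.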

HepG2 [16] = experiment: Effect on cell cycle distribution in human HepG2 cells assessed as decrease in S phase at 5 to 10 uM after 24 to 48 hrs by propidium iodide staining-based flow cytometry; type: functional; outline: as §2
HepG2 [17] = experiment: Effect on cell cycle distribution in human HepG2 cells assessed as accumulation at G2/M phase at 5 uM after 24 and 48 hrs by propidium iodide staining-based flow cytometry; type: functional; outline: as §2
[18] = target: T3, Protein deacetylase HDAC6 (Homo sapiens); experiment: Inhibition of HDAC6 in human A549 cells assessed as induction of tubulin acetylation at 15 to 54 nM after 24 hrs by Western blotting analysis; type: cell-based; outline: as §4
Histone deacetylase = experiment: Inhibition of HDAC in rat liver by fluorimetry
Outline: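 Rat liver HDAC IC50 from a six-point enzyme assay, three-fold serial dilution starting at 3 µM or 1 µM depending on compound; mean of two experiments ± SD.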

HepG2 [19] = experiment: Induction of apoptosis in human HepG2 cells at 5 to 10 uM after 24 hrs by TUNEL assay; type: functional, cell-based
Outline: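 HepG2 cells treated 24 h (5 and 10 µM for TUNEL, 5 µM for caspase 3/7). Apoptosis scored by flow cytometry as TUNEL-positive frequency and as cells with activated caspase 3/7. Doxorubicin positive control; ANOVA with Tukey's post-test.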

[20] = Chemical stability of the compound in acidic buffer assessed as compound recovery at pH 2 after 4 hrs by HPLC-PDA analysis; type: physicochemical; outline: as §1
[21] = target: T3, Protein deacetylase HDAC6 (Homo sapiens); experiment: Inhibition of HDAC6 in human Calu1 cells assessed as induction of tubulin acetylation at 27 to 54 nM after 24 hrs by Western blotting analysis; type: cell-based; settings: Calu-1; outline: as §4
[22] = target: T3, Protein deacetylase HDAC6 (Homo sapiens); experiment: Inhibition of HDAC6 in human A549 cells assessed as induction of tubulin acetylation at 27 to 54 nM after 24 hrs by Western blotting analysis; type: cell-based; outline: as §4
Calu-1 [23] = experiment: Inhibition of cell migration in human Calu1 cells at 27 and 54 nM after 48 hrs by scratch test; type: functional, cell-based; outline: as §3
[24] = acidic buffer, pH 2, read-out: Drug recovery

Sequence of Histone deacetylase 1 (Q13547 whole entry): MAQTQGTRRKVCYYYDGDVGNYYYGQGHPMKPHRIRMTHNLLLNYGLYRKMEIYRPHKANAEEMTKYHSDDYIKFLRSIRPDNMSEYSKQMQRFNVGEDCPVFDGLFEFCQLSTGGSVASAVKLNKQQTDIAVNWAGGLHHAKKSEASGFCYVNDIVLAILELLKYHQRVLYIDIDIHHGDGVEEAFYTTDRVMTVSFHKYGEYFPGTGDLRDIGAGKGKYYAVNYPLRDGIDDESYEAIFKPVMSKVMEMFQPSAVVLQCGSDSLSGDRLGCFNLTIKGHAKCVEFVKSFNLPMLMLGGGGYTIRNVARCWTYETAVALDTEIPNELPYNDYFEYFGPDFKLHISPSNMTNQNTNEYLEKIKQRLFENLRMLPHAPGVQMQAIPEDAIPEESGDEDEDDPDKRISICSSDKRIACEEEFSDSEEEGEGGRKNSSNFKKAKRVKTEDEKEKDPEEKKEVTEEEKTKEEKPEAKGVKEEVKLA
Sequence of Histone deacetylase 2 (Q92769 whole entry): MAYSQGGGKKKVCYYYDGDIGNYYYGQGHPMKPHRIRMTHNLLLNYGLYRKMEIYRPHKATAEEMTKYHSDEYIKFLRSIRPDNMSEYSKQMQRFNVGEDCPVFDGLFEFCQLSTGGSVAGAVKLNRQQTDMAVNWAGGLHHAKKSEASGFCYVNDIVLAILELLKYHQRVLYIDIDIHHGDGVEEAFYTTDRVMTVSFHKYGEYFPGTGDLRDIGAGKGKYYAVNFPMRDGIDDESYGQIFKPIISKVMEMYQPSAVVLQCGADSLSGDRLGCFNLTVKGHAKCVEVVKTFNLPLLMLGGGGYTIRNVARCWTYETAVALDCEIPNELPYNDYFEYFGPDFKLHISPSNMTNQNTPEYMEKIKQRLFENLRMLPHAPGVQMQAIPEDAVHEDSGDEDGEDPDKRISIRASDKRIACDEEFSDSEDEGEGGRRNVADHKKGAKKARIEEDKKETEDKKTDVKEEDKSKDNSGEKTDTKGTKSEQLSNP

IC50 (Histone deacetylase 2) [µM]	IC50 (Histone deacetylase 1) [µM]	inhibition [2] [%]	IC50 (Histone deacetylase 8) [µM]	IC50 [3] [µM]	solubility at 24 h [4] [µM]	Structure (SMILES)	Activity (HepG2 [1])	Activity (MCF7)	Activity (HT-144)	further results
> 10	> 10	33.4	2	2.5	> 70	CN(/N=C/c1cccc(C(=O)NO)c1)C(=O)c1ccc(N(C)C)cc1	Active	Active	Active	
> 3	> 3		0.054	0.097	122 (≈ 43.2 µg/mL)	C/C(=N\N(C)C(=O)c1ccc(N(C)C)cc1)c1ccc(C(=O)NO)cc1	Active	Active	Active	IC50 [5]: 51.6 µM; Stability [6]: Unstable; Stability ([7]; buffer, pH 2, 0.5 h): Unstable; degraded [8]: > 15%; IC50 (HepG2 [9]): 30.3 µM
					1.4 (≈ 0.475 µg/mL)	COC(=O)c1ccc(/C=N/N(C)C(=O)c2ccc(N(C)C)cc2)cc1				
		-9.1			> 77	CN(C)c1ccc(C(=O)N/N=C/c2ccc(C(=O)O)cc2)cc1				
> 3	> 3	90.4	0.23	0.015	15 (≈ 4.9 µg/mL)	CN(C)c1ccc(C(=O)N/N=C/c2ccc(C(=O)NO)cc2)cc1	Active	Active	Active	pKa at 3 h [10]: 8.1; Activity (HepG2 [11]): Active; inhibition (Calu-1 [12]): Active; Activity (HepG2 [13]): Active; logD at 4 h [14]: 0.68; inhibition [15]: Active; IC50 [5]: 21.2 µM; Stability [6]: Unstable; degraded [8]: > 15%; Activity (HepG2 [16]): Active; IC50 (HepG2 [9]): 9.48 µM; Activity (HepG2 [17]): Active; inhibition [18]: Active; IC50 (Histone deacetylase): 0.021 µM
					1.7 (≈ 0.553 µg/mL)	COC(=O)c1ccc(/C=N/NC(=O)c2ccc(N(C)C)cc2)cc1				
> 3	> 3		0.11	0.056	6.2 (≈ 2.11 µg/mL)	C/C(=N\NC(=O)c1ccc(N(C)C)cc1)c1ccc(C(=O)NO)cc1	Active	Active	Active	Activity (HepG2 [11]): Active; Activity (HepG2 [19]): Active; Activity (HepG2 [13]): Active; IC50 [5]: 20 µM; Stability [6]: Unstable; remaining at 0.5 h [7, 24]: 6%; degraded [8]: > 15%; Activity (HepG2 [16]): Active; IC50 (HepG2 [9]): 11.5 µM; Stability ([20]; buffer, pH 2, 4 h): Unstable
> 10	> 10	66	2.2	0.39	> 67	CN(C)c1ccc(C(=O)N/N=C/c2cccc(C(=O)NO)c2)cc1	Active	Active	Active	IC50 (Histone deacetylase): 1.2 µM
					> 70	CN(C)c1ccc(C(=O)N/N=C/c2cccc(C(=O)O)c2)cc1				
		-5.8			> 67	CN(/N=C/c1cccc(C(=O)O)c1)C(=O)c1ccc(N(C)C)cc1				
		-8.7			> 67	CN(/N=C/c1ccc(C(=O)O)cc1)C(=O)c1ccc(N(C)C)cc1				
		-4.6			3.7 (≈ 1.2 µg/mL)	COC(=O)c1cccc(/C=N/NC(=O)c2ccc(N(C)C)cc2)c1				
					8.2 (≈ 2.78 µg/mL)	COC(=O)c1cccc(/C=N/N(C)C(=O)c2ccc(N(C)C)cc2)c1				
> 3	> 3	90.4	0.13	0.027	> 64	CN(/N=C/c1ccc(C(=O)NO)cc1)C(=O)c1ccc(N(C)C)cc1	Active	Active	Active	pKa at 3 h [10]: 8.1; logD at 4 h [14]: 0.98; IC50 [5]: 36.1 µM; Stability [6]: Unstable; degraded [8]: > 15%; inhibition [21]: Active; IC50 (HepG2 [9]): 24.1 µM; inhibition [22]: Active; inhibition (Calu-1 [23]): Active; remaining at 4 h [20, 24]: 70%; IC50 (Histone deacetylase): 0.018 µM
